Assay results taken from the M2OR odorant receptor database.

What was measured:
Conditions in all cases: stereoisomer not certain
[1] = target: T1, UniProt Q8VF24
T1 sequence (whole entry): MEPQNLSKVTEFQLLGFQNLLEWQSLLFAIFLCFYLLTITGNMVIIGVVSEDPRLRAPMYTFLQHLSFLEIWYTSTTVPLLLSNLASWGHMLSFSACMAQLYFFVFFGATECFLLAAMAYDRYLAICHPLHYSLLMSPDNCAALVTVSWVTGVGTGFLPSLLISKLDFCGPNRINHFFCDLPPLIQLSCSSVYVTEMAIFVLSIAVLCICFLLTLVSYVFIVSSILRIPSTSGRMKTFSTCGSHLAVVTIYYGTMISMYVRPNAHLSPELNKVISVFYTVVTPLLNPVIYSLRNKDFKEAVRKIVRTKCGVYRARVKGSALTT
Procedure, shortened: (§1)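 Assay methods differ from source to source, frequently being transient luciferase assays in mammalian cell lines. For each receptor–molecule pair, the label responsive (active) applies when the original authors judged the measured signal statistically different from baseline, and non-responsive (inactive) applies otherwise.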

[2] = target: T2, UniProt Q8VF43
T2 sequence (whole entry): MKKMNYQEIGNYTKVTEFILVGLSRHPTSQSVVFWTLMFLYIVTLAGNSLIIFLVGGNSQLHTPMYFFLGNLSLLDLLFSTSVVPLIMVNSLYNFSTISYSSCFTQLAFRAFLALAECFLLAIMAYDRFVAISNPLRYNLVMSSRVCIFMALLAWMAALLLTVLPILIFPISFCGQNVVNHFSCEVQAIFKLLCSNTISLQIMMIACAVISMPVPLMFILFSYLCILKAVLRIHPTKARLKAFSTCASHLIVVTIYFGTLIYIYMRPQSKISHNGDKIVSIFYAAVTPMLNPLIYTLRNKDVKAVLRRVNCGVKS
Procedure, shortened: as §1

[3] = target: T3, UniProt Q8VF44
T3 sequence (whole entry): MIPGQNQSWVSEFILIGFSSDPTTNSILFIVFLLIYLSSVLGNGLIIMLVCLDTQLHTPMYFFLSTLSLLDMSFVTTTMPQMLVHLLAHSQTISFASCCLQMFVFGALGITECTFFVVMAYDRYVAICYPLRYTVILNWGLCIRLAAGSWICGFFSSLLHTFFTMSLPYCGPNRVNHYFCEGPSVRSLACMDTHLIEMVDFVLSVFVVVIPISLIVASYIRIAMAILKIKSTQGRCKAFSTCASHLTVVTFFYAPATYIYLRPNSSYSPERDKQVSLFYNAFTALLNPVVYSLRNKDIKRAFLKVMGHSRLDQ
Procedure, shortened: as §1

[4] = target: T4, UniProt Q8VF52
T4 sequence (whole entry): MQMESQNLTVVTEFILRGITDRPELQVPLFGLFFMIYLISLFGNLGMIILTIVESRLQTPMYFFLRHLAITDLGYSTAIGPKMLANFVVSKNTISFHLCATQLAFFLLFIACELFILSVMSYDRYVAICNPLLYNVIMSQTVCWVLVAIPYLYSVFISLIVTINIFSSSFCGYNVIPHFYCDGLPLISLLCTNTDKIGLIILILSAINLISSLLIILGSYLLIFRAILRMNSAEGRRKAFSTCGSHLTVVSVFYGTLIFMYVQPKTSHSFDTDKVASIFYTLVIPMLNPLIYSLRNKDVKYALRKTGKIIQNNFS
Procedure, shortened: as §1

[5] = target: T5, UniProt Q8VFG6
T5 sequence (whole entry): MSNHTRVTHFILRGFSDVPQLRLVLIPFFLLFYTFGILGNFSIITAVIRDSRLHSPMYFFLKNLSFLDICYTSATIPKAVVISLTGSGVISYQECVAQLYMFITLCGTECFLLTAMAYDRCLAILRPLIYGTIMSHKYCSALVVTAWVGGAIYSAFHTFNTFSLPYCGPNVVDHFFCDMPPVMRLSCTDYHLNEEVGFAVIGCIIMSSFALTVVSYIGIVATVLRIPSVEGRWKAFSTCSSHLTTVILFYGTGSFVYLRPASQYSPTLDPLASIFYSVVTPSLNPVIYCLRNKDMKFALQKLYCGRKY
Procedure, shortened: as §1

[6] = target: T6, UniProt Q8VFM8
T6 sequence (whole entry): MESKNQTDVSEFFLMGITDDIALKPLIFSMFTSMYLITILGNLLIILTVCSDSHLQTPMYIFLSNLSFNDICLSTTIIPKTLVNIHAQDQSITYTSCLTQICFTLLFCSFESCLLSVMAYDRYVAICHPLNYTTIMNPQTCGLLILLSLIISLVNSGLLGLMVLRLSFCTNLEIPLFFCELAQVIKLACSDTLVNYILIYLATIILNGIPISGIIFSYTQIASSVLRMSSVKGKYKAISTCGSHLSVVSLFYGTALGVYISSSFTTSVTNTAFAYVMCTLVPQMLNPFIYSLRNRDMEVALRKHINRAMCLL
Procedure, shortened: as §1

[7] = target: UniProt Q8VF73
Procedure, shortened: as §1

[8] = target: UniProt Q8VFB8
Procedure, shortened: as §1

[9] = target: UniProt Q8VF06
Procedure, shortened: as §1

[10] = target: UniProt Q8VF87
Procedure, shortened: as §1

Measured: odorant receptor agonist call

Sequence of UniProt Q8VF06 (Q8VF06 as listed by the source): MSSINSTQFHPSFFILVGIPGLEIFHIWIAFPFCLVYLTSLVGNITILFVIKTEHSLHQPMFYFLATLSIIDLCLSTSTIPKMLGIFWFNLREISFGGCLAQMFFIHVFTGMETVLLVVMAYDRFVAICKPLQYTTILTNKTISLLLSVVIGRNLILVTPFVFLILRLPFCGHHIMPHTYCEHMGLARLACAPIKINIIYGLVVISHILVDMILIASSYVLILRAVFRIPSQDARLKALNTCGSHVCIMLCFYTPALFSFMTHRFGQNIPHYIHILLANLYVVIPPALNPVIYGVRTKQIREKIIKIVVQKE
Sequence of UniProt Q8VFB8 (Q8VFB8 as listed by the source): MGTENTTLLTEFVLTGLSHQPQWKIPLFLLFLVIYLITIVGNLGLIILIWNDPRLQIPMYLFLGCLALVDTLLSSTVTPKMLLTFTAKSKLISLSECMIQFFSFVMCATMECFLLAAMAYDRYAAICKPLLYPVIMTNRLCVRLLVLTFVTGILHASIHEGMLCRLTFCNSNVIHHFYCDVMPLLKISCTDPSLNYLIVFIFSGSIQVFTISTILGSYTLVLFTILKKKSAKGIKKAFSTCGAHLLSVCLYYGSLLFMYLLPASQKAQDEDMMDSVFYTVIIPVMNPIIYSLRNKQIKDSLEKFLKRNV
Sequence of UniProt Q8VF73 (Q8VF73 as listed by the source): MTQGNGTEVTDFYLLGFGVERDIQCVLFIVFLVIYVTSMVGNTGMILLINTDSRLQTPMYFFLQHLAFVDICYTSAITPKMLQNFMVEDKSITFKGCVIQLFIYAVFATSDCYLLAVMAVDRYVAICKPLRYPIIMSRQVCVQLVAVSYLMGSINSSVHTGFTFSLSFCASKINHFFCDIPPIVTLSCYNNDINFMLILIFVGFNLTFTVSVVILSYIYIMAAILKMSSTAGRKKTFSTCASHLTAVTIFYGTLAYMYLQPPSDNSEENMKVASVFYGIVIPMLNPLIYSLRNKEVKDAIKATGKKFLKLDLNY
Sequence of UniProt Q8VF87 (Q8VF87 as listed by the source): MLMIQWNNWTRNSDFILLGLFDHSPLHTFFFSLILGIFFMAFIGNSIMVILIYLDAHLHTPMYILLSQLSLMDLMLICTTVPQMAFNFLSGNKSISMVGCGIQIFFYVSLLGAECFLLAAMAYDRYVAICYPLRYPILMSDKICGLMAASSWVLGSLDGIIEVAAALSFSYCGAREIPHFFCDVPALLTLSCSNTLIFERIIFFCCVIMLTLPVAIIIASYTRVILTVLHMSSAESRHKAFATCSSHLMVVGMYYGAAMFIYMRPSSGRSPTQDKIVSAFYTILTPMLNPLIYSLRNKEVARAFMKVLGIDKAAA

CCC(=O)C(=O)CC
inactive: [1] | [2] | [3] | [4] | [5] | [6]

O=C1CCOc2ccccc21
active: [4] | [7] | [8] | [5]
inactive: [1] | [2] | [3] | [6]

CCCCC(=O)O
not listed: [7] | [8] | [10]
inactive: all other assays above

CCOC(=O)C(C)C
inactive: [1] | [2] | [3] | [4] | [5] | [6]

CCCCCCCCC(=O)O
active: [9]
not listed: [7] | [8] | [10]
inactive: all other assays above

CCCCC(C)=O
inactive: [1] | [2] | [3] | [4] | [5] | [6]

O=C(O)CCCCCCCCCCCBr
active: [9]

CC(C)=CCCC(C)=CCO
inactive: [1] | [2] | [3] | [4] | [5] | [6]

CCCC(C)=O
inactive: [9] | [1] | [3] | [4] | [5]

CCCCCCCCCO
not listed: [7] | [8] | [10]
inactive: all other assays above

CCCCCCCCCS
inactive: [1] | [2] | [3] | [4] | [5] | [6]

CCC(=O)O
inactive: [1] | [2] | [3] | [4] | [5] | [6]

O=C(O)CCCCCBr
inactive: [9] | [2] | [4] | [6]

CCCCCCOC(C)=O
inactive: [1] | [2] | [3] | [4] | [5] | [6]

CCCCCCCCCCC(=O)O
inactive: [9]

CCCCOC=O
inactive: [1] | [2] | [3] | [4] | [5] | [6]

CCCCCC(=O)CC
inactive: [1] | [2] | [3] | [4] | [5] | [6]

CCCCCCCCCCCO
inactive: [2] | [4] | [6]
active: [9]

CCCCOC(=O)CCC
inactive: [9]

CCCCCCCO
not listed: [7] | [8] | [10]
inactive: all other assays above

CCCCCCCCCCCC(=O)O
inactive: [9]

CCCCCCO
not listed: [7] | [8] | [10]
inactive: all other assays above

CCCC(=O)C(C)=O
inactive: [1] | [2] | [3] | [4] | [5] | [6]

CCCCC(=O)CC
inactive: [1] | [2] | [3] | [4] | [5] | [6]

CCCCCCCCCCO
inactive: [1] | [2] | [3] | [4] | [5] | [6]

CCCCCC1=C(C)CCC1=O
active: [4]
inactive: [1] | [2] | [3] | [5] | [6]

CCCCCOC(=O)CCCCC
inactive: [1] | [2] | [3] | [4] | [5] | [6]

O=C(O)CCCCCCCCCC(=O)O
inactive: [9]

CCCCCCCCCC(=O)[O-].[H+]
inactive: [1] | [2] | [3] | [4] | [5] | [6]

C=C(C)C1CCC(C)C(=O)C1 (stereo unspecified)
inactive: [1] | [2] | [3] | [5] | [6]
active: [4]

CCCCCCCCO
not listed: [7] | [8] | [10]
inactive: all other assays above

CCCCCCCC(=O)[O-].[H+]
inactive: [1] | [3] | [4] | [5]
active: [9]

O=C([O-])CCCCCCCC(=O)[O-].[H+].[H+]
inactive: [9] | [2] | [4] | [6]

CCCCC=O
inactive: [9] | [2] | [4] | [6]

O=c1ccc2ccccc2o1
active: [7]
inactive: [8]

OCCc1ccccc1
inactive: [2] | [4] | [6]

O=C(O)CCCCCCCCC(=O)O
inactive: [2] | [4] | [6]

CCCCCCCCOC=O
inactive: [2] | [4] | [6]

CCCO
inactive: [2] | [4] | [6]

CCc1occc(=O)c1O
inactive: [2] | [4] | [6]

CCCCCC(C)O (stereo unspecified)
inactive: [2] | [4] | [6]

CCCCCCCCCC=CC=O
inactive: [2] | [4] | [6]

CC(=O)C=CC1=C(C)CCCC1(C)C
active: [4]
inactive: [2] | [6]

COC(OC)c1ccccc1
inactive: [2] | [4] | [6]

OCC=Cc1ccccc1
inactive: [2] | [4] | [6]

CC(=O)OCc1ccc2c(c1)OCO2
inactive: [2] | [4] | [6]

C=CC(=O)CCCCC
inactive: [2] | [4] | [6]

CC=Cc1ccc(OC)cc1
inactive: [2] | [4] | [6]

C=C1C2CCC(C2)C1(C)C (stereo unspecified)
inactive: [2] | [4] | [6]

CCCCCC(C=O)=Cc1ccccc1
active: [4]
inactive: [2] | [6]

CCCCCC(=Cc1ccccc1)C(OC)OC
inactive: [2] | [4] | [6]

C1CCOCC1
inactive: [2] | [4] | [6]

C=CC(=C)CCC=C(C)C
inactive: [2] | [4] | [6]

CCCCCC=CCCC=O
inactive: [2] | [4] | [6]

CCCC(C)C(=O)OCC (stereo unspecified)
inactive: [2] | [4] | [6]

COc1ccccc1
inactive: [2] | [4] | [6]

CCCCCCC(=O)OCCCC
inactive: [2] | [4] | [6]

CCC(C)c1nccnc1OC (stereo unspecified)
inactive: [2] | [4] | [6]

CCC=CCCCCC=O
inactive: [2] | [4] | [6]

Cc1ccc(C(C)C)cc1
inactive: [2] | [4] | [6]

COc1nccnc1C(C)C
inactive: [2] | [4] | [6]

CCSCC
inactive: [2] | [4] | [6]

CCCCCCCCCCOC(C)=O
inactive: [2] | [4] | [6]

CC(=O)C1(C)CC2=C(CCCC2(C)C)CC1C (stereo unspecified)
inactive: [2] | [4] | [6]

CCCCCOC(=O)CC
inactive: [2] | [4] | [6]

CCC(C)O (stereo unspecified)
inactive: [2] | [4] | [6]

C=C(C)C1CC=C(C)CC1 (stereo unspecified)
inactive: [2] | [4] | [6]

CCCCCCC(C=O)=Cc1ccccc1
inactive: [2] | [4] | [6]

CCC=CCCC=CC=O
inactive: [2] | [4] | [6]

C1CCOC1
inactive: [2] | [4] | [6]

O=C(OCc1ccccc1)c1ccccc1O
inactive: [2] | [4] | [6]

C=CC(C)=CCC=C(C)CCC=C(C)C
inactive: [2] | [4] | [6]

C=C(C)C1CCC(C)C(O)C1 (stereo unspecified)
inactive: [2] | [4] | [6]

CCCCCCCCC=CC=O
inactive: [2] | [4] | [6]

CC(=O)OC1(C)CCC23CC1C(C)(C)C2CCC3C (stereo unspecified)
inactive: [6]
active: [2] | [4]

CC(C)=C1CCC(C)CC1=O (stereo unspecified)
inactive: [2] | [4] | [6]

CCc1nccnc1CC
inactive: [2] | [4] | [6]

Cc1ccc(OC(=O)C(C)C)cc1
inactive: [2] | [4] | [6]

CSSSC
inactive: [2] | [4] | [6]

CCN(CC)CC
inactive: [2] | [4] | [6]

CCC(S)C(C)CO (stereo unspecified)
inactive: [10]

COc1nccnc1C
inactive: [2] | [4] | [6]

C=C(CC)CCCC(C)(C)O
inactive: [2] | [4] | [6]

Cc1ccc(C(C)C)c(O)c1
inactive: [2] | [4] | [6]

CC(C)CCN
inactive: [2] | [4] | [6]

CCOC(=O)CC(C)C
inactive: [2] | [4] | [6]

Cc1c(C)c(C)c(C=O)c(C)c1C
inactive: [2] | [6]
active: [4]

CCc1ncc(C)nc1CC
inactive: [2] | [4] | [6]

CC=CC(=O)C1=C(C)CCCC1(C)C
inactive: [2] | [6]
active: [4]

CCc1ccc(O)cc1
inactive: [2] | [4] | [6]

CC1(C)CC(=O)CC(=O)C1
inactive: [2] | [4] | [6]

Cc1ccccc1OC(=O)C(C)C
inactive: [2] | [4] | [6]

O=C(O)C1CCC1
inactive: [2] | [4] | [6]

Cc1ccc2c(c1)OCC(=O)CO2
inactive: [2] | [4] | [6]

CC=C(C)C=O
inactive: [2] | [4] | [6]

CC(=O)OCCc1ccccc1
inactive: [2] | [4] | [6]

C=C(C)C1CCC2(C)OC2C1 (stereo unspecified)
inactive: [2] | [4] | [6]

CCCCCCC(C)O (stereo unspecified)
inactive: [2] | [4] | [6]

COc1cnccn1
inactive: [2] | [4] | [6]

CCCCCCC=CC=O
inactive: [2] | [4] | [6]

OCCCCCCCCCO
inactive: [2] | [4] | [6]

CC(CC=O)CCCC(C)(C)O (stereo unspecified)
inactive: [2] | [4] | [6]

Cc1occc1SSc1ccoc1C
inactive: [2] | [4] | [6]
